In ChEMBL document CHEMBL1122161, “Irreversible enzyme inhibitors. 202. Candidate active-site-directed irreversible inhibitors of 5-fluoro-2'-deoxyuridine phosphorylase from Walker 256 rat tumor derived from 1-benzyl-5-(3-ethoxybenzyl)uracil” (J Med Chem, 1982):

Experiments:
[1] = (§1) Ability for reversible inhibition of Walker 256 5-Fluoro-2'-deoxyuridine Phosphorylase; set-up: species or system Rattus norvegicus; details: read-out: I50
Outline: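 Walker 256 rat tumor FUDR phosphorylase (uridine-deoxyuridine phosphorylase) was assayed with 400 μM FUDR substrate in pH 5.9 arsenate-succinate buffer containing 10% Me2SO. The value is the inhibitor concentration giving 50% inhibition (I50).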

[2] = as §1; set-up: species or system Rattus norvegicus; details: read-out: I 50
Outline: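 Enzyme from Walker 256 rat tumor, assayed with 400 μM FUDR as substrate in pH 5.9 arsenate-succinate buffer with 10% Me2SO. Value reported as concentration giving 50% inhibition.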

Rattus norvegicus = species on record: Rattus norvegicus; assay: Irreversible inhibition of Walker 256 FUDR phosphorylase; expressed as Vo/Vi, velocity without inhibitor to that of velocity with inhibitor
Outline: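 Walker 256 FUDR phosphorylase preincubated 20 min at ambient temperature with 20 μM (final) inhibitor in pH 5.9 arsenate-succinate buffer, 10% Me2SO, alongside zero-time tubes. Unbound inhibitor then removed by two 1-octanol extractions. Remaining activity assayed after adding 4 mM FUDR stock, stopped with 5% trichloroacetic acid, read as for reversible assay. V0/Vi of 2 corresponds to 50% inhibition.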

| Structure (SMILES) | IC50 [1] [nM] | IC50 [2] [nM] | Ratio (Rattus norvegicus) |
| --- | --- | --- | --- |
| Oc1ncc(Cc2ccccc2)c(O)n1 | 5300 | – | – |
| CCOc1cccc(Cc2cn(Cc3ccc(NC(=O)c4ccccc4)cc3)c(=O)[nH]c2=O)c1 | 3800 | – | – |
| COc1cccc(Cc2cnc(O)nc2O)c1 | 1900 | – | – |
| O=c1[nH]c(=O)n(Cc2ccccc2)cc1Cc1cccc(OCc2ccccc2)c1 | 2500 | – | – |
| CCOc1cccc(Cc2cn(Cc3ccc(NC(=O)c4ccc(S(=O)(=O)F)cc4)cc3)c(=O)[nH]c2=O)c1 | – | 15000 | 1 |
| CCOc1cccc(Cc2cn(Cc3cccc(NC(=O)c4cccc(S(=O)(=O)F)c4)c3)c(=O)[nH]c2=O)c1 | – | 3200 | 1.1 |
| Oc1ncc(Cc2cccc(OCc3ccccc3)c2)c(O)n1 | 500 | – | – |
| CCOc1cccc(Cc2cn(Cc3ccccc3)c(=O)[nH]c2=O)c1 | – | 1200 | – |
| O=c1[nH]c(=O)n(Cc2ccccc2)cc1Cc1ccccc1 | 2600 | – | – |
| O=c1[nH]c(=O)n(CCCOc2ccccc2)cc1Cc1ccccc1 | 5700 | – | – |
| CCOc1cccc(Cc2cn(Cc3cccc(NC(=O)Nc4ccc(S(=O)(=O)F)cc4)c3)c(=O)[nH]c2=O)c1 | – | 1900 | 1.1 |
| CCOc1cccc(Cc2cn(Cc3ccc(NC(=O)c4cccc(S(=O)(=O)F)c4)cc3)c(=O)[nH]c2=O)c1 | – | 33000 | 1 |
| CCOc1cccc(Cc2cnc(O)nc2O)c1 | – | 1400 | – |
| CCOc1cccc(Cc2cn(Cc3cccc(NC(=O)c4ccccc4)c3)c(=O)[nH]c2=O)c1 | 1200 | – | 1.2 |
| Cn1cc(Cc2ccccc2)c(=O)[nH]c1=O | 6200 | – | – |
| CCOc1cccc(Cc2cn(Cc3cccc(NC(=O)c4ccc(S(=O)(=O)F)cc4)c3)c(=O)[nH]c2=O)c1 | – | 2500 | 1 |
| CCOc1cccc(Cc2cn(Cc3cccc(NC(=O)Nc4cccc(S(=O)(=O)F)c4)c3)c(=O)[nH]c2=O)c1 | – | 1100 | 1.2 |
